High-throughput results: PubChem BioAssay, Broad Institute
Glyco luc inh = blocks N-linked glycosylation in D54 reporter cells; reporter increase, % at 12.5 µM; 360,000 tested, 0.23% active; D54 ERlucT glycosylation luciferase reporter, 24 h; percent of 100 nM tunicamycin response;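 active means mean luciferase reporter signal, scaled so untreated is 0 and the glycosylation-blocking control 100, at or above a set limit in every replicate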;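 further: luciferase carries N-glycosylation sites so blocking glycosylation raises the light; 0% = median of neutral control wells and 100% = median of 100 nM tunicamycin wells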
HIV Env fusion = blocks HIV Env-driven cell-cell fusion; inhibition, % at 12.3 µM; HeLa-JRFL Env/CEM21 cell fusion, luciferase; 360,000 tested, 1.1% active;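 active means mean replicate inhibition score of at least 50 and every replicate individually at or above 50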;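 further: 0% = plate neutral controls and 100% = maraviroc near 300 nM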
PAX8 reporter = inhibitors of PAX8 transcriptional activity in RMG-I cells; RMG-I TPO-luciferase reporter, SteadyGlo, 24 h; 360,000 tested, 1.2% active; inhibition, % at 12.6 µM; AID 652154;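 active means mean replicate inhibition at least 60% with every replicate also reaching 60%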;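 further: luciferase light reporting Pax8 driven TPO promoter activity; plate controls were median of neutral control wells for no effect and mitoxantrone controls for full effect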
FN deposition inh = fibronectin deposition inhibition | 350,000 tested, 0.086% active | AID 743247 | AH1F fibroblasts, Alexa488-fibronectin deposition fluorescence, overnight | inhibition, % at 12.6 µM;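 active means mean inhibition across replicates of 30% or more, regardless of how many single replicates reach that level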;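 further: positive control wells lacked labelled fibronectin entirely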
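Material: AH1F fibroblast monolayer depositing Alexa488-labelled fibronectin into matrix / Amount: 10000 AH1F cells per well / Signal: fluorescence 485/525 nm / Medium: DMEM, 2% serum / Compound: single dose, pinned / Incubation: 1 h cell adhesion before compound, then overnight fibronectin incubation / Reagent: Alexa488-FN, 24 nM final / Read-out: inhibition of fibronectin deposition signal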
EWS-Fli inh = blocks EWS/Fli oncoprotein-driven transcription; A673 NR0B1-luciferase reporter, viability-normalised; inhibition, % at 12.6 µM; 350,000 tested, 0.67% active; AID 651661;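 active means mean inhibition of at least 50% after viability correction, with every replicate also passing that limit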;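 further: firefly luciferase signal divided by Alamar Blue viability fluorescence both relative to DMSO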
MLL AF4-AF9 inh = inhibitors of human MLL-AF4/AF9 interaction. AlphaScreen, biotin-AF4 peptide binding to FLAG-AF9. inhibition, % at 10 µM. 350,000 tested, 0.47% active;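 active means every replicate reaching a set inhibition limit, whatever the replicate mean, cut at about 25% in these data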;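 further: 0% = plate neutral control median and 100% = total signal loss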
Target sequence (P42568 whole entry, looked up): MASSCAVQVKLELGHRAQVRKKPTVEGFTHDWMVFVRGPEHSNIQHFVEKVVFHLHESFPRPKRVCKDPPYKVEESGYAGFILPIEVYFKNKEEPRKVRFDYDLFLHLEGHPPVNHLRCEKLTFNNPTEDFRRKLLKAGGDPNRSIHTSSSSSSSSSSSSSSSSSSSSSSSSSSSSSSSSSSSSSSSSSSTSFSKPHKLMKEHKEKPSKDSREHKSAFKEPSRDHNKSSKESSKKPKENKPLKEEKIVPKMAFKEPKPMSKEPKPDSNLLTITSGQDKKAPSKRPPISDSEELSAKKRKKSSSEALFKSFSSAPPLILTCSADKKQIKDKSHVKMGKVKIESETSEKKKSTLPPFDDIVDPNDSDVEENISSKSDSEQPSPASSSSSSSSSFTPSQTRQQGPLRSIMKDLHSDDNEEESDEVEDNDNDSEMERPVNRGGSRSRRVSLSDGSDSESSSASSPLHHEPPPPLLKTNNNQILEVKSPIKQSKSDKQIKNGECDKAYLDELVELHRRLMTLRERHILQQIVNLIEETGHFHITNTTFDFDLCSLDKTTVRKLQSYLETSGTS
Numbers without * were called inactive; ? = inconclusive; . = no result given; [ ] = dose if it differs, or a comment. Most compounds without a hit are left out; they make up all but 2.5% or so of the library.

SMILES | Glyco luc inh | HIV Env fusion | PAX8 reporter | FN deposition inh | EWS-Fli inh | MLL AF4-AF9 inh
Cc1cc(C)c(C#N)c(SCc2ccccc2)n1 | -5.6 | . | . | . | . | .
CCOc1ccc(-n2c(=O)c3c(C)c(C(=O)N(C)C)sc3n(CC(=O)Nc3ccccc3F)c2=O)cc1 | 0.0 | -4.3 | -9.1 | 0.3 | 1.8 | -5.9
Cn1cnc(S(=O)(=O)N2CCCCN3[C@H](CO)[C@H](c4ccc(C5=CCCC5)cc4)[C@@H]3C2)c1 | . | . | -24.3 | . | -7.2 | -8.8
O=C(Nc1nccs1)c1ccccc1[N+](=O)[O-] | 2.0 | -11.8 | 62.9* | 3.2 | -3.6 | 4.8
C[C@H]1CN([C@@H](C)CO)C(=O)CCCn2cc(nn2)CO[C@H]1CN(C)Cc1ccccc1C(=O)O | . | . | 7.5 | 1.8 | 0.5 | -0.7
COc1ccc2c3c(n(C)c2c1)[C@@H](CO)N(Cc1ccccc1OC)CC31CCN(C)CC1 | . | . | . | . | -11.2 | 26.3*
N#Cc1ccc(-c2ccc3c(c2)[C@H]2[C@H](CCN2C(=O)C2CCCC2)[C@H](CO)N3)cc1 | . | . | . | . | -7.6 | -4.2
Cc1[nH]c2ccccc2c1/C=N\NC(=O)c1ccccc1Cl | 1.3 | 69.8* | 25.0 | -10.7 | -3.2 | 0.8
C[C@@H]1CN([C@H](C)CO)C(=O)c2cccc(NC(=O)Nc3ccc(C(F)(F)F)cc3)c2O[C@H]1CN(C)C(=O)Nc1cccc2ccccc12 | . | 77.8*[16.7 µM] | . | 10.9 | 13.9 | 4.9
CCCCOc1cccc(C(=O)Nc2ccc(NC(=O)c3cccs3)cc2)c1 | 23.5 | -6.4 | 5.7 | -3.3 | 52.7* | -0.6
COc1ccc(C(=O)N(C)C(C)c2nccs2)cc1OC1CCN(C(C)=O)CC1 (stereo not given) | 0.6 | 17.4 | -7.7 | 9.7 | 5.3 | -4.8
CCc1nc(SCC(=O)Nc2nnc(CC(C)C)s2)n[nH]1 | 1.1 | 6.9 | 1.6 | -5.9 | -7.6 | -3.0
CCCOc1ccc(C(=O)Nc2ccc(NC(=O)c3cccs3)cc2)cc1 | 1.5 | 9.1 | -32.5 | -0.2 | -18.3 | -3.2
CCOC(=O)c1cnc2ccccc2c1NCCO | 3.1 | . | . | 6.9 | . | -0.3
CCCC(=O)Nc1ccc2c(c1)C(=O)N(C)[C@H]1CC[C@@H](CC(=O)Nc3ccccc3)O[C@@H]1CO2 | . | 3.4[16.7 µM] | 6.0 | -13.8 | -10.3 | 1.9
CCOC(=O)c1cccc(NC(=O)/C=C/c2ccc([N+](=O)[O-])cc2)c1 | -2.1 | 36.1 | 6.9 | . | 59.9* | -9.2
CC1CCN(CCc2nc3cc(NC(=O)COc4ccc(Cl)cc4)ccc3n2C)CC1 | -9.3 | 10.3 | 75.5* | 10.0 | . | 4.4
C[C@H]1CCCCO[C@H](CN(C)Cc2ccc3c(c2)OCO3)[C@@H](C)CN([C@@H](C)CO)C(=O)c2cc(NC(=O)Nc3ccc(F)cc3)ccc2O1 | . | 21.8[16.7 µM] | 21.2 | . | 9.5 | 13.5
O=C(C[C@@H]1C[C@@H]2c3cc(NC(=O)Nc4ccccc4)ccc3O[C@@H]2[C@@H](CO)O1)NCc1ccccc1 | . | 59.0*[16.7 µM] | -1.9 | 0.5 | 4.5 | 2.6
CC1(C)Cc2c(C#N)c(SCC(=O)c3ccccc3)nc(N3CCOCC3)c2CS1 | -2.9 | -72.8 | . | 48.2* | . | .
CCOC(=O)N1CCN(C(=O)c2oc3ccc(S(=O)(=O)N4CC(C)CC(C)C4)cc3c2C)CC1 (stereo not given) | -3.2 | 61.7* | 3.7 | . | . | .
Cc1cc2ccccn2c1C(=O)c1ccc([N+](=O)[O-])o1 | ? | -14.3 | 73.2* | -5.1 | 21.2 | 0.5
CC(C)(C)n1nnnc1C(c1cccs1)N(Cc1ccccc1)Cc1ccco1 (stereo not given) | -8.6 | . | . | . | . | .
O=C(CC1CC1)N1[C@@H](CO)[C@@H]2c3ccccc3N(S(=O)(=O)c3ccccc3)C[C@@H]21 | . | . | -9.3 | . | -0.5 | 0.0
Cc1ccc(-c2nnc(N3CCN(C(=O)COc4ccccc4)CC3)c3ccccc23)cc1 | -2.9 | 68.5* | . | . | . | .
